# Screens from PubChem BioAssay.
# An excerpt weighted towards active compounds, which were near 1.6% of everything screened.
# SR-BI DiI inh: inhibitors of SR-BI mediated HDL lipid uptake, primary screen, ldlA[mSR-BI] cells, fluorescence, single point; Scavenger receptor class B member 1 (Mus musculus), Q61009; inhibition, % at 12.5 µM; ldlA[mSR-BI] CHO cells, DiI-HDL uptake fluorescence, 3 h; 320,000 compounds, 0.96% hits;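 active = mean replicate inhibition of at least 70% and a set share of replicates each scoring 70 or more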;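 note: 0% = median of neutral control wells and 100% = median of positive control wells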
# PvdQ acylase: P. aeruginosa PvdQ acylase inhibitors, primary screen, biochemical, fluorescence, plate reader and imaging, single point; purified PvdQ acylase; inhibition, % at 10 µM; 340,000 compounds, 0.063% hits; AID 488965, 2010; in the data active = inhibition above about 30%, passing the limit was not always enough;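 note: 0% = vehicle neutral wells and 100% = reference inhibitor wells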
# S100A4 MyoIIA: inhibitors of S100A4-myosin IIA peptide binding, primary screen, biochemical, fluorescence polarization, TAMRA-MyoIIA peptide | inhibition, % at 10.7 µM | Protein S100-A4 (Homo sapiens), P26447 | 360,000 compounds, 0.14% hits;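 active = mean inhibition of at least 70% across replicates, with every replicate also reaching that level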
# Target sequence (P26447 whole entry, looked up): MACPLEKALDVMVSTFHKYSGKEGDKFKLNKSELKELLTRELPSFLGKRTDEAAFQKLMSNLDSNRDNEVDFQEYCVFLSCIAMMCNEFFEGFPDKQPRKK
#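 Assay system: human S100A4 monomer with TAMRA-labelled myosin IIA peptide / Buffer or medium: Calcium-containing HEPES buffer, pH 7.2 / Reagent: TAMRA-labelled myosin IIA heavy-chain peptide probe, 5 nM / Compound: one dose per compound / Timing: polarization read 5 min after assay mix addition, stable 5–60 min / Benchmarks: neutral control DMSO, positive control TFP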
# dFosB activator: activators of delta FosB homodimer, primary screen, biochemical, fluorescence polarization, TAMRA-CDK5 oligo, single point; Protein FosB (Mus musculus), P13346; purified delta FosB; percent of positive-control signal above neutral wells; activation, % at 25 µM; 340,000 compounds, 0.99% hits;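 active = mean activation above about 17%, with every replicate also reaching it, limit read from the data, passing the limit was not always enough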
# Target sequence (P13346 whole entry, looked up): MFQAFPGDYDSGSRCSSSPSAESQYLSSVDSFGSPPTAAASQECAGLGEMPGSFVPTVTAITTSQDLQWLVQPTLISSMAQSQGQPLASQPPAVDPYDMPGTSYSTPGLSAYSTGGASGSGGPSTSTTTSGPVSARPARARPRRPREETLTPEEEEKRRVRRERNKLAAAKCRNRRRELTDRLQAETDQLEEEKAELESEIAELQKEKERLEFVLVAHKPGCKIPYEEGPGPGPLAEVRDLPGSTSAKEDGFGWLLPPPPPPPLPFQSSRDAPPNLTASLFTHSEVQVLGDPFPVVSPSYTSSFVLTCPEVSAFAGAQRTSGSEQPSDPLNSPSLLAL
# RAD54 branch: inhibitors of human RAD54 branch migration, primary screen, biochemical, fluorescence, single point; DNA repair and recombination protein RAD54-like (Homo sapiens), Q92698; RAD54 Holliday junction branch migration, FAM/BHQ fluorescence; inhibition, % at 10.4 µM; 360,000 compounds, 0.14% hits; AID 602329, 2012;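 active = mean normalized replicate activity at least 40 and at least half of replicates scoring 40 or more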;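 note: 0% = median of neutral control wells and 100% = median of positive control wells; inhibitors cause a drop in the FAM fluorescence signal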
# SR-BI DiI-HDL act: activators of SR-BI mediated DiI-HDL uptake, primary screen, ldlA[mSR-BI] CHO cells, DiI fluorescence; 3 h; 100 = double the neutral-control signal; activation, % at 12.5 µM; 320,000 compounds, 0.096% hits; AID 504775, 2011;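 active = mean replicate activation of at least 60% and every replicate at or above 60%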;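 note: 0% = median plate neutral-control signal and 100% = twice that signal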
#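 System: CHO ldlA[mSR-BI] cells / Medium: HEPES-buffered (25 mM, pH 7.4) F12 plus 0.5% BSA / Probe or stimulus: labelled HDL, 10 µg/mL / Doses: single compound concentration, delivered by pin transfer / Schedule: 3 h, 37 °C / Measured by: DiI fluorescence, bottom read / Measure: cell-associated DiI fluorescence as measure of HDL uptake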
# Starred values were filed as active, the others as inactive; x = no result shown.
SMILES,SR-BI DiI inh,PvdQ acylase,S100A4 MyoIIA,dFosB activator,RAD54 branch,SR-BI DiI-HDL act
Oc1cccc(-c2sc3ccccc3c2-c2ccc(OCCN3CCCCC3)cc2)c1,x,x,4.1,x,x,x
CO[C@H]1CN(C)C(=O)c2cc(NS(=O)(=O)CC(F)(F)F)ccc2OC[C@@H](C)N(CC2CCCCC2)C[C@@H]1C,x,x,-3.3,x,0.0,x
O=C(c1cc(-c2ccccc2)nc2ccccc12)N1CCN(c2ccccc2O)CC1,58.1,-5.7,-2.3,-20.7,6.2,-58.1
Cc1ccc(NC(=O)c2ccc(OCc3c(C)noc3C)cc2)cc1C,89.2*,0.0,-12.2,-11.3,1.9,-89.2
C[C@@H]1CN([C@H](C)CO)C(=O)c2cccc(NC(=O)C3CC3)c2O[C@H]1CN(C)S(C)(=O)=O,x,x,6.4,x,3.5,x
Cc1ccc(S(=O)(=O)NCC[C@@H]2CC[C@@H](NC(=O)Nc3ccccc3F)[C@@H](CO)O2)cc1,x,x,-3.5,x,-7.0,x
Cc1ccc(/C=C2\SC(=S)N(CCC(=O)NNS(=O)(=O)c3ccccc3)C2=O)cc1,0.0,-12.8,1.4,22.4*,-5.4,0.0
CCOc1cc(/C=C(/C#N)c2nc3ccccc3[nH]2)ccc1OCc1ccc(C(=O)O)o1,15.0,-0.9,x,-29.8,-10.7,-15.0
C[C@@H]1CN([C@H](C)CO)C(=O)c2cc(NC(=O)C3CCCCC3)ccc2O[C@@H](C)CCCCO[C@H]1CN(C)C(=O)c1ccccc1,x,x,-19.3,x,6.8,x
Cc1c(-c2ccc(Br)cc2)nc2ccccn12,18.4,-4.0,-4.4,-6.6,x,-18.4
COCCOC(=O)c1c(C)n(C)c2ccc(OC(=O)c3c(OC)cccc3OC)cc12,-396.6,-4.8,-1.2,-13.6,-5.4,396.6*
CS(=O)(=O)c1cccc(NC(=O)c2ccc(Cl)c(Cl)c2)c1,83.3*,-2.8,-12.0,-12.6,x,-83.3
COc1ccc(S(=O)(=O)N(C)C[C@@H]2Oc3ccc(NC(=O)Nc4ccccc4)cc3CC(=O)N([C@@H](C)CO)C[C@@H]2C)cc1,x,x,-6.0,x,72.0*,x
COc1cc(OC)cc(-c2cc3cc(F)ccc3cn2)c1,73.7*,0.1,19.1,-0.5,6.2,-73.7
Cc1cc(O)c2c(c1O)C(=O)[C@]13C(=C2O)C(=O)[C@@H]2[C@@H](O)[C@H]1[C@@H]1[C@H](O)[C@H]3C(=O)C3=C(O)c4c(O)cc(C)c(O)c4C(=O)[C@]312,94.9*,-8.6,x,-9.1,-5.5,-94.9
Cc1cccc(Nc2nc(N)c([N+](=O)[O-])c(N3CCCC(C)C3)n2)c1 (centres undefined),24.2,4.1,x,44.8*,x,-24.2
COc1ccc(-c2cn(CC(=O)N3CCN(C)CC3)nn2)cc1OC,x,x,2.9,x,-3.4,x
C[C@H]1CN([C@@H](C)CO)C(=O)CCCn2cc(nn2)CO[C@H]1CN(C)S(=O)(=O)c1ccc(C#N)cc1,x,x,8.2,x,2.9,x
COc1ccc(C(=O)Nc2ccc(C)c(S(=O)(=O)N3CCCCCC3)c2)cc1,80.5*,1.8,0.1,-4.8,x,-80.5
COc1ccccc1NC(=O)Nc1nc(CC(=O)NCc2ccc(F)cc2)cs1,72.5*,5.5,3.2,8.6,1.9,-72.5
O=C(O)c1ccc(COc2ccccc2/C=C2\NC(=O)N(Cc3ccc(F)cc3)C2=O)cc1,-14.0,8.4,-3.5,-2.5,x,14.0
CCOC(=O)C1=C(O)/C(=C/c2cn(CC(=O)N3CCCC3)c3ccccc23)SC1=Nc1ccccc1,70.5*,-1.9,x,-12.1,-13.4,-70.5
O=C(CN1C(=O)C2CC=CCC2C1=O)Nc1nnc(SCc2ccc(Cl)cc2)s1 (centres undefined),x,-10.1,x,-9.1,-6.2,x
Oc1[nH]c2ccccc2c1N=Nc1ccc(F)cc1,-37.9,-8.5,33.3,-0.5,x,37.9
C[C@H]1CN([C@@H](C)CO)C(=O)c2cc(NC(=O)C3CC3)ccc2O[C@H]1CN(C)C(=O)Nc1ccc(C(F)(F)F)cc1,x,x,4.1,x,-1.9,x
SMILES,SR-BI DiI inh,PvdQ acylase,S100A4 MyoIIA,dFosB activator,RAD54 branch,SR-BI DiI-HDL act
O=C(N/N=C/c1c(-c2ccccc2)[nH]c2ccccc12)c1cccnc1,75.2*,12.3,-0.5,-14.4,x,-75.2
CCc1ccc(-c2nc(SCC(=O)c3c(N)n(C)c(=O)n(C)c3=O)n[nH]2)cc1,-8.8,3.8,-0.1,-3.8,1.1,8.8
COc1cccc(-c2ccc([C@H]3[C@H](CO)N4C(=O)CN(C(=O)C5CCC5)C[C@@H]34)cc2)c1,x,x,-2.6,x,x,x
C/C(=N\Nc1ccc([N+](=O)[O-])cc1)c1ccc(N)cc1,22.7,-2.0,-4.7,-7.7,-4.6,-22.7
COc1ccc(NC(=O)N(C)C[C@@H]2OCCCC[C@@H](C)Oc3ccc(NS(=O)(=O)c4ccc(OC)cc4)cc3C(=O)N([C@@H](C)CO)C[C@H]2C)cc1,x,x,x,x,-4.6,x
CN(C[C@H]1[C@H](c2ccccc2)[C@@H](CO)N1CC1CC1)C(=O)c1ccccc1,x,x,12.4,x,-2.0,x
CCN(CC)CCNc1nc2cc(OC)c(OC)cc2c2nc(-c3ccccc3)nn12,-5.6,5.6,x,151.3*,106.0*,5.6
C[C@@H]1CN([C@H](C)CO)C(=O)c2cccc(NC(=O)C3CCCCC3)c2O[C@@H]1CN(C)Cc1ccc(Oc2ccccc2)cc1,x,x,143.0*,x,-1.8,x
O=[N+]([O-])c1ccccc1N/N=C1\CC2CC=CC12 (centres undefined),-4.6,58.1*,-0.6,-7.7,x,4.6
Cc1cccc(-c2ccc([C@H]3[C@H](CO)N4CCCCN(Cc5cncnc5)C[C@@H]34)cc2)c1,x,x,6.4,x,-4.4,x
N=c1n(Cc2ccccc2)c2ccccc2n1CC(O)COc1ccc(Cl)cc1Cl (centres undefined),40.2,5.3,0.0,30.0*,x,-40.2
COc1ccc(OC)c(NC(=O)Cc2csc(NC(=O)Nc3ccccc3OC)n2)c1,76.3*,11.7,-2.0,3.6,2.8,-76.3
Cc1cc(=O)oc2cc(OCC(=O)N3CCN(C(=O)C4COc5ccccc5O4)CC3)ccc12 (centres undefined),87.8*,-2.3,-3.8,-1.2,-3.3,-87.8
O=C(Nc1cc(Cl)cc(Cl)c1)C(c1ccccc1)N1CCCCC1 (centres undefined),10.9,-0.9,x,0.2,x,-10.9
CC(=O)c1c(C)[nH]c(C(=O)Nc2cccc(S(=O)(=O)N3CCCC3)c2)c1C,73.7*,-9.7,-6.1,-9.2,13.9,-73.7
COC(=O)C[C@H]1C=C[C@@H](NS(=O)(=O)c2ccc(OC)cc2)[C@@H](CO)O1,x,x,3.8,x,-2.3,x
